Results published in ChEMBL document CHEMBL1126057, “Highly water-soluble lipophilic prodrugs of the anti-HIV nucleoside analogue 2',3'-dideoxycytidine and its 3'-fluoro derivative” (J Med Chem, 1992).
≈ marks a conversion by molar mass, not a printed value.

How the values were obtained:
[1] = Water solubility of the compound.; type: ADME; conditions: read-out: S
Outline: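 Solubility in double-distilled water at room temperature, in mg/mL.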

[2] = pKa value of the compound.; type: physicochemical
Outline: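 pKa determined by UV spectroscopy at room temperature.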

[3] = tested on: CCRF-CEM; assay: The compound was tested for the antiviral activity against HIV from CEM-IW human lymphocyte,; type: functional; conditions: read-out: ED50 (the source's name)
Outline: (§1)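 CEM-IW human lymphocytes in culture; reduction of HIV cytopathic effect. Value is the concentration (µM) producing 50% antiviral effect.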

[4] = tested on: CCRF-CEM; assay: The compound was tested for the cytotoxicity against HIV from CEM-IW human lymphocyte; type: functional, cell-based
Outline: (§2)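 Cytotoxicity in the same cell cultures as the antiviral assays, measured as 50% growth inhibition by tetrazolium dye assay. Value is the concentration (µM) producing 50% cytotoxicity.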

[5] = The compound was tested for the antiviral activity against Rauscher murine leukemia virus; type: functional; conditions: Mus musculus; read-out: ED50 (the source's name)
Outline: (§3)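 UV-XC plaque reduction assay for Rauscher murine leukemia virus in SC-1 cells in culture, in vitro. Value is the concentration (µM) producing 50% antiviral effect.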

[6] = The compound was tested for the cytotoxicity against Rauscher murine leukemia virus; type: functional, Mus musculus; outline: as §2
[7] = Partition coefficient (P); conditions: octanol/water
[8] = Half-life in potassium phosphate buffered saline(PBS) at 37 degree C.; type: ADME
Outline: (§4)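 Prodrug at 5 × 10^-5 M in PBS, pH 7.4, incubated at 37 °C. A317 read at regular intervals. Pseudo-first-order rate constant taken from the slope of ln(absorbance) vs time, then converted to t1/2.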

[9] = Half-life in potassium phosphate buffered saline (PBS) at 37 degree C.; type: ADME; outline: as §4
[10] = Half-life in 10% serum solution at 37 degree C.; type: ADME, cell-free
Outline: (§5)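 Diisopropylamino prodrugs diluted from 10^-2 M stock into human serum, made up with buffer to 10% or 20% serum, or mixed with serum to 90% serum. Incubated at 37 °C; 50-µL aliquots withdrawn at intervals, diluted with buffer, A317 read. Half-life taken from the pseudo-first-order rate constant, i.e. the slope of ln(absorbance) vs time.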

[11] = Half-life in 1N HCl at 37 degree C.; type: ADME
Outline: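 Diisopropylamino prodrugs at 5 × 10^-5 M in 1 N HCl at 37 °C. Absorbance at 317 nm recorded at regular intervals. ln(absorbance) vs time plotted; slope gives the pseudo-first-order hydrolysis rate constant, from which t1/2 was calculated.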

[12] = Half-life in 20% serum solution at 37 degree C.; type: ADME, cell-free; outline: as §5
[13] = Half-life in 90% serum solution at 37 degree C.; type: ADME, cell-free; outline: as §5
[14] = The compound was tested for the antiviral activity against Rauscher murine leukemia virus in SC-1 cells; type: functional; conditions: Mus musculus, read-out: ED50 (the source's name); outline: as §3
[15] = The compound was tested for the cytotoxicity in SC-1 cells; conditions: Mus musculus
[16] = tested on: CCRF-CEM; assay: The compound was tested for the antiviral activity against HIV from CEM-IW human lymphocyte; type: functional; conditions: read-out: ED50 (the source's name); outline: as §1
[17] = Half-life in potassium phosphate buffered saline (PBS) at 37 degree C(0% serum solution).; type: ADME; outline: as §4

With Nc1ccn(C2CC(F)C(CO)O2)c(=O)n1 (stereo unspecified) the solubility [1] was 15 mg/mL (≈ 65.4 mM), the pKa [2] was 4.22 and the EC50 [3] was 0.16 µM. For the same compound, the IC50 [4] was > 3200 µM, the EC50 [5] was 158 µM and the IC50 [6] was > 1000 µM. For the same compound, the P [7] was -0.893.
Compound CCN(/C=N\c1ccn(C2CCC(CO)O2)c(=O)n1)CC (stereo unspecified) has a half-life [8] of 8.67 h and a P [7] of -0.059.
Compound CN(C)/C=N\c1ccn(C2CCC(CO)O2)c(=O)n1 (stereo unspecified) has a half-life [9] of 3.8 h and a P [7] of -0.951.
Work on O=c1nc(/N=C\N2CCOCC2)ccn1C1CC(F)C(CO)O1 (stereo unspecified) yielded a half-life [8] of 3.74 h and a P [7] of -0.676.
CCCN(/C=N\c1ccn(C2CC(F)C(CO)O2)c(=O)n1)CCC (stereo unspecified) gave a half-life [8] of 15.6 h.
CC(C)N(/C=N\c1ccn(C2CC(F)C(CO)O2)c(=O)n1)C(C)C (stereo unspecified) showed a half-life [10] of 52.4 h, a half-life [11] of 5.8 h and a half-life [8] of 52.1 h. The half-life [12] was 56.5 h, the half-life [13] was 86.7 h and the solubility [1] was 25 mg/mL (≈ 73.4 mM). The pKa [2] was 5.13, the EC50 [3] was 0.675 µM and the IC50 [4] was > 200 µM. The EC50 [14] was 518 µM and the IC50 [15] was > 1000 µM.
In the case of O=c1nc(/N=C\N2CCCC2)ccn1C1CC(F)C(CO)O1 (stereo unspecified), the half-life [8] is reported as 2.57 h and the P [7] is reported as -0.162.
O=c1nc(/N=C\N2CCCCC2)ccn1C1CC(F)C(CO)O1 (stereo unspecified) showed a half-life [8] of 6.3 h and a P [7] of 0.358.
With CN(C)/C=N\c1ccn(C2CC(F)C(CO)O2)c(=O)n1 (stereo unspecified) the half-life [8] was 4.66 h, the IC50 [4] was > 200 µM and the EC50 [14] was 214 µM. The EC50 [16] was 0.23 µM, the P [7] was -0.64 and the IC50 [15] was > 1000 µM.
In the case of CCN(/C=N\c1ccn(C2CC(F)C(CO)O2)c(=O)n1)CC (stereo unspecified), the half-life [8] is reported as 10.2 h and the P [7] is reported as 0.227.
Work on O=c1nc(/N=C\N2CCOCC2)ccn1C1CCC(CO)O1 (stereo unspecified) yielded a half-life [8] of 3.92 h and a P [7] of -0.967.
For CC(C)N(/C=N\c1ccn(C2CCC(CO)O2)c(=O)n1)C(C)C (stereo unspecified), the half-life [10] was 47.3 h, the half-life [11] was 3.9 h and the half-life [17] was 47.5 h. For the same compound, the half-life [12] was 51.2 h, the half-life [13] was 65.6 h and the solubility [1] was > 300 mg/mL. The pKa [2] was 5.28, the EC50 [3] was 0.065 µM and the IC50 [4] was > 200 µM. The EC50 [5] was 20.6 µM, the IC50 [6] was > 1000 µM and the P [7] was 0.724.
Work on CCCN(/C=N\c1ccn(C2CCC(CO)O2)c(=O)n1)CCC (stereo unspecified) yielded a half-life [8] of 13.1 h and a P [7] of 0.948.
Work on O=c1nc(/N=C\N2CCCCC2)ccn1C1CCC(CO)O1 (stereo unspecified) yielded a half-life [8] of 6.4 h and a P [7] of 0.057.
Compound O=c1nc(/N=C\N2CCCC2)ccn1C1CCC(CO)O1 (stereo unspecified) has a half-life [8] of 2.13 h and a P [7] of -0.467.
Nc1ccn([C@H]2CC[C@@H](CO)O2)c(=O)n1 [ZALCITABINE] showed a solubility [1] of 78 mg/mL (≈ 369 mM), a pKa [2] of 4.42 and an EC50 [5] of 2.2 µM. The IC50 [6] was > 1000 µM.
